Experimental data from ChEMBL document CHEMBL3612021, “Structure-kinetics relationships of Capadenoson derivatives as adenosine A1 receptor agonists” (Eur J Med Chem, 2015).
pEC50: −log10 of the molar value.

What was measured:
[1] = biological target: T1, Adenosine receptor A1 (Homo sapiens) (UniProt P30542); assay: Displacement of [3H]DPCPX from human adenosine A1 receptor expressed in CHO cell membranes assessed as kinetic rate index by measuring ratio of binding at earlier and later time points by competition association assay
T1 sequence (whole entry): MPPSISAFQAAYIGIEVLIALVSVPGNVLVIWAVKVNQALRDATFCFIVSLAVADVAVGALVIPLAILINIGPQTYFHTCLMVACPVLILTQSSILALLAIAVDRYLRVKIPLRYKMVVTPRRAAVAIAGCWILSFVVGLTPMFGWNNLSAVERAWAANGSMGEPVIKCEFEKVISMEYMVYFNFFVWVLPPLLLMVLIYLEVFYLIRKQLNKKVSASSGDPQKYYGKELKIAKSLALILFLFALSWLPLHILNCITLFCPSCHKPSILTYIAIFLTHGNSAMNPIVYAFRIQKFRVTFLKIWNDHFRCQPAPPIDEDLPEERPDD
How it was run: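 Dual-point competition association assay with [3H]DPCPX on CHO membranes stably expressing hA1. Specific binding is read at two time points in the presence of the test ligand. KRI is the ratio of binding at the earlier to the later time point (n = 2; both values reported).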

[2] = biological target: Adenosine receptor A2a (Homo sapiens) (UniProt P29274); assay: Displacement of [3H]ZM241385 from human adenosine A2A receptor expressed in HEK293 cell membranes at 1 uM by competition association assay
[3] = biological target: T2, Adenosine receptor A2b (Homo sapiens) (UniProt P29275); assay: Displacement of [3H]PSB603 from human adenosine A2B receptor expressed in CHO cell membranes at 1 uM by competition association assay
T2 sequence (whole entry): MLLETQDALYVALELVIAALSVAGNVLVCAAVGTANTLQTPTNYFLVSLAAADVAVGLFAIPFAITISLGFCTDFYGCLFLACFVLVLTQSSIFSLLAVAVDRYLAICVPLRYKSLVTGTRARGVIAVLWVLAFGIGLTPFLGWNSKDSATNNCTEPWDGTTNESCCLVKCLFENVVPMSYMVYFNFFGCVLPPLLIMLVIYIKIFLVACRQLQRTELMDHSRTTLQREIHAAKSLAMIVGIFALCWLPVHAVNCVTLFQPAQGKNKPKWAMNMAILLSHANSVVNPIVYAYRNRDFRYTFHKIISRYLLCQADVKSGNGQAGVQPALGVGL
How it was run: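 Single-point test at 1 µM measuring percent displacement of specific [3H]PSB603 binding on CHO membranes stably expressing human A2B receptors.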

[4] = biological target: T3, Adenosine receptor A3 (Homo sapiens) (UniProt P0DMS8); assay: Displacement of [3H]PSB11 from human adenosine A3 receptor expressed in CHO cell membranes at 1 uM by competition association assay
T3 sequence (whole entry): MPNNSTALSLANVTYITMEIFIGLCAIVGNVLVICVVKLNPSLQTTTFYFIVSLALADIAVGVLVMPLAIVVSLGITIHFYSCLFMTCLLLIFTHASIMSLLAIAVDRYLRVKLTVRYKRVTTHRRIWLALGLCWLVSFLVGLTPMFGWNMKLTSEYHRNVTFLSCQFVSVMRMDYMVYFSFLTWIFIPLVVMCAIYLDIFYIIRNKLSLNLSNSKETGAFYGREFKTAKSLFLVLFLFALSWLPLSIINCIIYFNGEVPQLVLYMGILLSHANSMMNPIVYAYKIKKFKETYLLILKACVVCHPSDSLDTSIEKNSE
How it was run: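 Single-point screen at 1 µM measuring displacement of specific [3H]PSB11 binding on CHO cell membranes stably expressing human A3 receptors.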

Adenosine receptor A1 = biological target: T4, Adenosine receptor A1 (Homo sapiens, UniProt P30542); assay: Agonist activity at human adenosine A1 receptor expressed in CHO cell membranes by [35S]GTPgammaS binding assay; type: functional
T4 sequence (P30542 whole entry): T1 sequence (whole entry)
How it was run: (§1)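 CHO-hA1 membrane homogenates (3 µg) equilibrated 30 min at 25 °C in 50 mM Tris, 100 mM NaCl, 5 mM MgCl2, 1 mM EDTA, 1 mM DTT, 0.05% BSA, pH 7.4, with 3 µM GDP, saponin and ligand over a concentration range. [35S]GTPγS then added (final 0.3 nM) and incubated 90 min at 25 °C. Filtration on GF/B, ice-cold washes, scintillation counting. n = 3.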

[5] = biological target: T1, Adenosine receptor A1 (Homo sapiens); assay: Agonist activity at human adenosine A1 receptor expressed in CHO cell membranes by [35S]GTPgammaS binding assay relative to 100 uM CPA; type: functional; how it was run: as §1
[6] = biological target: Adenosine receptors; A1 & A3 (Homo sapiens) (UniProt P30542+P0DMS8); assay: Selectivity for human adenosine A1 receptor expressed in CHO cell membranes over human adenosine A3 receptor expressed in CHO cell membrane; type: cell-based
[7] = biological target: T1, Adenosine receptor A1 (Homo sapiens); assay: Displacement of [3H]DPCPX from human adenosine A1 receptor expressed in CHO cell membranes at 1 uM by competition association assay
[8] = biological target: T1, Adenosine receptor A1 (Homo sapiens); assay: Displacement of [3H]DPCPX from human adenosine A1 receptor expressed in CHO cell membranes assessed as association rate constant by competition association assay
How it was run: (§2)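 Competition association assay on CHO cell membranes stably expressing hA1, with [3H]DPCPX as tracer. kon and koff come from these association curves (n ≥ 3, ± SEM). Residence time is shown alongside koff and corresponds to 1/koff in minutes.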

[9] = biological target: T1, Adenosine receptor A1 (Homo sapiens); assay: Displacement of [3H]DPCPX from human adenosine A1 receptor expressed in CHO cell membranes assessed as dissociation rate constant by competition association assay; how it was run: as §2
[10] = biological target: T1, Adenosine receptor A1 (Homo sapiens); assay: Displacement of [3H]DPCPX from human adenosine A1 receptor expressed in CHO cell membranes assessed as residence time by competition association assay; how it was run: as §2

Sequence of Adenosine receptor A2a (Homo sapiens) (P29274 whole entry): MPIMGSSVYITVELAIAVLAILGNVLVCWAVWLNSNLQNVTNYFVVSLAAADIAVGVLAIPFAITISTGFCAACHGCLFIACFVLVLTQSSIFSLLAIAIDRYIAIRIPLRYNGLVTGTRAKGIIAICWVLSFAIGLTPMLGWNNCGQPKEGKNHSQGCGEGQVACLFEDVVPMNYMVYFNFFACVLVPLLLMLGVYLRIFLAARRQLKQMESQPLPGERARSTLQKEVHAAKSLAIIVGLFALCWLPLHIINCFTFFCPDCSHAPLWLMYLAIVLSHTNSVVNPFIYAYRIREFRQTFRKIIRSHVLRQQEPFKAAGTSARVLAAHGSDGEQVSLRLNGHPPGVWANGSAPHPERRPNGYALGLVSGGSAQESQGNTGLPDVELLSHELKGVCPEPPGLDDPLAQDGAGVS

SMILES	Ratio [1]	inhibition [2]	inhibition [3]	inhibition [4]	pEC50 (Adenosine receptor A1)	Emax [5]	Selectivity ratio [6]	inhibition [7]	K [8]	K [9]	TIME [10]
COc1ccc(-c2c(C#N)c(N)nc(SCc3csc(-c4ccc(F)cc4)n3)c2C#N)cc1	1.56								4.6 ×10⁶ /M/min	0.033 min⁻¹	0.505 h
COc1ccc(-c2c(C#N)c(N)nc(SCc3csc(-c4ccc(I)cc4)n3)c2C#N)cc1	2.07							> 80%	1.6 ×10⁶ /M/min	0.011 min⁻¹	1.51 h
COc1ccc(-c2c(C#N)c(N)nc(SCc3csc(-c4ccc(Cl)c(Cl)c4)n3)c2C#N)cc1	2.35								1.1 ×10⁶ /M/min	0.019 min⁻¹	0.877 h
COc1ccc(-c2c(C#N)c(N)nc(SCc3csc(-c4cccc(Cl)c4)n3)c2C#N)cc1	1.6							> 80%	7.7 ×10⁵ /M/min	0.025 min⁻¹	0.667 h
COc1ccc(-c2c(C#N)c(N)nc(SCc3csc(-c4ccc(Cl)cn4)n3)c2C#N)cc1	1.64							> 80%	3.4 ×10⁶ /M/min	0.035 min⁻¹	0.477 h
N#Cc1c(N)nc(SCc2csc(-c3ccc(Cl)cc3)n2)c(C#N)c1-c1ccc2c(c1)OCO2	2							> 80%	2.4 ×10⁶ /M/min	0.016 min⁻¹	1.04 h
N#Cc1c(N)nc(SCc2csc(-c3ccc(Cl)cc3)n2)c(C#N)c1-c1ccc(OCCO)cc1 [CAPADENOSON]	1.42	0%	2.5%	1.2%	8.96	97%	> 100	> 80%	2.4 ×10⁷ /M/min	0.036 min⁻¹	0.463 h
COc1ccc(-c2c(C#N)c(N)nc(SCc3csc(-c4ccc(Br)cn4)n3)c2C#N)cc1	1.71							> 80%	1.4 ×10⁶ /M/min	0.03 min⁻¹	0.555 h

Continued, values first:

Ratio [1]	inhibition [2]	inhibition [3]	inhibition [4]	pEC50 (Adenosine receptor A1)	Emax [5]	Selectivity ratio [6]	inhibition [7]	K [8]	K [9]	TIME [10]	SMILES
1.12	0%	0%	51%	8.72	104%	> 100	> 80%				COc1ccc(-c2c(C#N)c(N)nc(SCc3csc(N4CCOCC4)n3)c2C#N)cc1
1.79								1.4 ×10⁶ /M/min	0.028 min⁻¹	0.595 h	COc1ccc(-c2c(C#N)c(N)nc(SCc3nc(-c4ccc(Cl)cc4)sc3Cl)c2C#N)cc1
2.07							> 80%	4.3 ×10⁶ /M/min	0.028 min⁻¹	0.595 h	N#Cc1c(N)nc(SCc2csc(-c3ccc(Cl)cc3)n2)c(C#N)c1-c1ccc(O)cc1
1.08	0%	0%	22%	8.12	99%	> 100	> 80%				COc1ccc(-c2c(C#N)c(N)nc(SCc3csc(-c4ccccn4)n3)c2C#N)cc1
1.53							> 80%	9.4 ×10⁵ /M/min	0.024 min⁻¹	0.695 h	COc1ccc(-c2c(C#N)c(N)nc(SCc3csc(-c4ccccc4Cl)n3)c2C#N)cc1
2.55	5.8%	20%	19%	8.54	83%	> 100	> 80%	2.6 ×10⁶ /M/min	0.0076 min⁻¹	2.2 h	COc1ccc(-c2c(C#N)c(N)nc(SCc3csc(-c4ccc(Cl)cc4)n3)c2C#N)cc1
1.55							> 80%	2.4 ×10⁶ /M/min	0.02 min⁻¹	0.833 h	COc1ccc(-c2c(C#N)c(N)nc(SCc3csc(-c4ccc(Br)cc4)n3)c2C#N)cc1
1	0%		50%	8.82	55%	> 100					COc1ccc(-c2c(C#N)c(N)nc(SCc3cscn3)c2C#N)cc1
1.23	0%	63%	27%	8.72	105%	> 100	> 80%				COc1ccc(-c2c(C#N)c(N)nc(SCc3csc(-c4ccccc4)n3)c2C#N)cc1
